Usually IC50 stands for the point on the concentration scale where inhibition reaches its midpoint.

Data set [1] concerns the target T1, Prostaglandin G/H synthase 1 (Homo sapiens, UniProt P23219). The data set can be described thus: Inhibition of COX1 in human whole blood assessed as effect on A23187-induced thromboxane B2 production. The format is tissue-based.
The target of data set [2] is T1, Prostaglandin G/H synthase 1. In words: Inhibition of COX1 in human whole blood assessed as effect on A23187-induced thromboxane B2 production at 100 uM relative to control; values are per cent of control.
Data set [3] has the same target. The data set can be described thus: Inhibition of COX1 in human whole blood assessed as effect on A23187-induced thromboxane B2 production at 0.3 uM relative to control; values are per cent of control.
The species entered for data set [4] is Homo sapiens. In words: Selectivity for human COX2 over human COX1.
Data set [5] relates to Rattus norvegicus. In words: Toxicity in Sprague-Dawley rat assessed as reduction of gastric lesion score at 45 umol/kg, po. The format is organism-based, Stomach. More on the design: scale not given: the % may be the effect or the level left. Particulars: in vivo. Put shortly:
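Rats fasted 18 h; compound homogenized in 0.5% methocel and gavaged at 1 mL/kg. Killed 3 h after dosing. Stomach opened along the greater curvature and photographed. Hemorrhagic lesion lengths scored blind and summed as the total lesion score. Means ± SEM, 4–12 animals; ANOVA with Dunnett's test.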

Data set [6] relates to Rattus norvegicus. The data set can be described thus: Antiinflammatory activity against intrapouch dosed Sprague-Dawley rat carrageenan air-pouch model assessed as reduction of prostaglandin E2 at 45 umol/kg. The format is functional. Set-up: scale not given: the % may be the effect or the level left. The procedure, abridged: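 Air pouch made with 20 mL sterile air sc on day -6 and 10 mL more on day -3; rats fasted 18 h. Compound in 0.5% methocel injected into the pouch 1 h before carrageenan (1 mL of 1.0% in saline). After 4 h, exudate recovered with PBS/heparin and assayed for PGE2 by enzyme immunoassay.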

For data set [7], the target named is T1, Prostaglandin G/H synthase 1. In words: Inhibition of COX1 in human whole blood assessed as effect on A23187-induced thromboxane B2 production at 30 uM relative to control; values are per cent of control.
Data set [8] shares this target. The data set can be described thus: Inhibition of COX1 in human whole blood assessed as effect on A23187-induced thromboxane B2 production at 1 uM relative to control; values are per cent of control.
Data set [9] has the same target. The data set can be described thus: Inhibition of COX1 in human whole blood assessed as effect on A23187-induced thromboxane B2 production at 10 uM relative to control; values are per cent of control.
For data set [10], the system named is Rattus norvegicus. In words: Antiinflammatory activity against Sprague-Dawley rat carrageenan air-pouch model assessed as reduction of prostaglandin E2 at 45 umol/kg, po. More on the design: scale not given: the % may be the effect or the level left. The format is functional. Put shortly: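 Air pouches raised by sc injection of 20 mL sterile air (day -6) plus 10 mL on day -3; rats fasted 18 h. Compound suspended in 0.5% methocel given orally 1 h before intrapouch carrageenan (1 mL of 1.0% in saline). Exudate collected 4 h later after PBS/heparin lavage; PGE2 by enzyme immunoassay. Means ± SEM, n = 6–22; ANOVA with Dunnett's test vs vehicle.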

The target in data set [11] is T2, Prostaglandin G/H synthase 2 (Homo sapiens) (UniProt P35354).
T2 sequence (whole entry): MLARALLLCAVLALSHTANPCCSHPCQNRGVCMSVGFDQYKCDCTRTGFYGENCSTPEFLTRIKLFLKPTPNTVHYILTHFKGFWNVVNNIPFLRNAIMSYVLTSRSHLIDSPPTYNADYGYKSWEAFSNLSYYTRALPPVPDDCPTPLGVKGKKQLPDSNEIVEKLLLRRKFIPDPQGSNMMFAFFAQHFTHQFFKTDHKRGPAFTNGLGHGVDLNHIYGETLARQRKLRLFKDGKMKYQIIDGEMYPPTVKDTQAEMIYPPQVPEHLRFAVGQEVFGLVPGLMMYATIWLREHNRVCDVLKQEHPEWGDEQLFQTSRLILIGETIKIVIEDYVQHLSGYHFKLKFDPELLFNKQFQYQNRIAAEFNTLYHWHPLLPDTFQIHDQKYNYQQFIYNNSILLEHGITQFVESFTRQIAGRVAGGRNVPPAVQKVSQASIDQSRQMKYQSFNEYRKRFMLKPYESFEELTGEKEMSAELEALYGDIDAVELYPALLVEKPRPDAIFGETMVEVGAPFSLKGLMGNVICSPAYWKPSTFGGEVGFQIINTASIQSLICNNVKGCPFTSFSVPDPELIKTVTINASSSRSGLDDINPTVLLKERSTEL
In words: Inhibition of COX2 in human whole blood assessed as effect on LPS-induced thromboxane B2 production at 30 uM relative to control; values are per cent of control.

The target of data set [12] is T1, Prostaglandin G/H synthase 1. In words: Inhibition of COX1 in human whole blood assessed as effect on A23187-induced thromboxane B2 production at 3 uM relative to control; values are per cent of control.
Data set [13] has as its system Rattus norvegicus. In words: Increase in nitrite plus nitrate levels in Sprague-Dawley rat at 45 umol/kg, po. The format is functional, organism-based. Put shortly: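 Plasma taken by cardiac puncture 4 h after oral dosing (0.5% methylcellulose vehicle), at the end of the air-pouch experiment. Total NOx (nitrite plus nitrate) measured with a fluorometric kit. Means ± SEM, n = 3; ANOVA with Dunnett's test vs vehicle.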

Data set [14] has as its system Rattus norvegicus. The data set can be described thus: Gastric sparing effect in Sprague-Dawley rat assessed as reduction of aspirin-induced gastric damage at 45 umol/kg, po. The format is ADME, organism-based, Stomach. The following applies: in vivo. Set-up: scale not given: the % may be the effect or the level left. The procedure, abridged:
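Aspirin (25 mg/kg, in 1.0% methocel) gavaged at 1.0 mL/kg; test compound in 0.5% methocel gavaged 2 min later. Rats killed after 3 h and stomachs scored as summed hemorrhagic lesion lengths. Six groups, 3–11 rats each; ANOVA with Newman-Keuls test.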

The target of data set [15] is T2, Prostaglandin G/H synthase 2 (Homo sapiens). The data set can be described thus: Inhibition of COX2 in human whole blood assessed as effect on LPS-induced thromboxane B2 production at 100 uM relative to control; values are per cent of control.

Activity calls are given as the source filed them. No cut-off for these calls is given here.

T1 sequence (P23219 whole entry): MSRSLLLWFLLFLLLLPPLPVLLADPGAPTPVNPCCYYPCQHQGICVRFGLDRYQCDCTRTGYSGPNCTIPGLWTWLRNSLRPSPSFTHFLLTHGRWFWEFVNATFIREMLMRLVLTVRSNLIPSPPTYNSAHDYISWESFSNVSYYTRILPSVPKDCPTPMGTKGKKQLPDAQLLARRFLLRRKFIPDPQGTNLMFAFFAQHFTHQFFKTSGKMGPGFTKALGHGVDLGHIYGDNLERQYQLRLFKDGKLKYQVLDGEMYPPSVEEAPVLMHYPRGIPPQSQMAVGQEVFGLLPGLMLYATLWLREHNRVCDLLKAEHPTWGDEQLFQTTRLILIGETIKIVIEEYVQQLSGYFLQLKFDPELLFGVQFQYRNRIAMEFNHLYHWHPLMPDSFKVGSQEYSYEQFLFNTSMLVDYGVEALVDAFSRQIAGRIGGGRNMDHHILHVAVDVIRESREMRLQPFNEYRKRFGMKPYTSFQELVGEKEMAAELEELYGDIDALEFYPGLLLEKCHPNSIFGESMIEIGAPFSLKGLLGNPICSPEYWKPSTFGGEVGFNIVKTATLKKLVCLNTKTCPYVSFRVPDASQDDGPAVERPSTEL

With `COc1ccc2c(c1)c(CC(=O)NOCCCO)c(C)n2C(=O)c1ccc(Cl)cc1`, the IC50 in data set [1] was below 0.3 µM. In addition, the figures for the residual activity in data set [2] and in [3] were 1% and 28%, respectively. In addition, the Ratio IC50 in data set [4] is below 0.4.

Turning to `COc1ccc2c(c1)c(CC(=O)NCCCO)c(C)n2C(=O)c1ccc(Cl)cc1`, the Activity worked out at 98% in data set [5], 97% in data set [6] and 85% in [10]. Besides, the residual activity in data set [7] is 11%; in data set [8], 91%; in [9], 37%; in [2], 6%; in [11], 0%; in data set [12], 46%. For the same compound, the IC50 in [1] worked out at 3.3 µM.

For `COc1ccc2c(c1)c(CC(=O)NCCCO[N+](=O)[O-])c(C)n2C(=O)c1ccc(Cl)cc1`, the Activity in [5] is given as 98%; in data set [6], 99%; in data set [10] it was 71%; in [14], 85%. Besides, the residual activity in data set [7] came out at 7%; in data set [8], 77%; in [9] it was 31%; in data set [2], 0%; in [11], 1%; in data set [12], 65%. Moreover, the IC50 in data set [1] came out at 6 µM. For the same compound, in data set [13], the result was Active. Also, the Ratio IC50 in [4] was 5.

Consider `COc1cc2c(CC(=O)NCCCO[N+](=O)[O-])c(C)n(C(=O)c3ccc(Cl)cc3)c2cc1Cl`, for which the residual activity worked out at 41% in data set [7]; 98% in [8]; 70% in [9]; 0% in data set [15]; 13% in data set [2]; 3% in data set [11]. The residual activity in data set [12] stood at 72%. Further, in data set [1], the IC50 was determined as 15.9 µM.

Take `COc1ccc2c(c1)c(CCNS(=O)(=O)CCCO)c(C)n2C(=O)c1ccc(Cl)cc1`: the Activity in data set [6] is given as 98%; in [10] it was 96%. Besides, the residual activity was 23% in [7]; 73% in data set [8]; 33% in data set [9]; 6% in [2]; 0% in data set [11]; 82% in data set [3]. Moreover, the residual activity in data set [12] turned out to be 51%. For the same compound, the IC50 in data set [1] was 3.7 µM. In addition, the Ratio IC50 in data set [4] was found to be 3.5.

Turning to `COc1ccc2c(c1)c(CCNS(=O)(=O)CCCO[N+](=O)[O-])c(C)n2C(=O)c1ccc(Cl)cc1`, the figures for the Activity in [6] and in data set [10] were 59% and 44%, respectively. Further, the residual activity worked out at 20% in data set [7]; 100% in data set [8]; 57% in [9]; 16% in data set [2]; 7% in [11]; 68% in [12]. Moreover, the IC50 in [1] was found to be 11 µM.

For the origin of these results see ChEMBL document CHEMBL1138326, “Structure-based design, synthesis, and biological evaluation of indomethacin derivatives as cyclooxygenase-2 inhibiting nitric oxide donors” (J Med Chem, 2007).
